Measurements taken from ChEMBL document CHEMBL3608234, “Synthesis and antiviral evaluation of a novel series of homoserine-based inhibitors of the hepatitis C virus NS3/4A serine protease” (Bioorg Med Chem Lett, 2015).

Legend:
[1] = Inhibition of full length HCV 1b Con1 NS3/4A protease using HiLyte Fluor 610 peptide substrate by biochemical FRET assay; set-up: species or system Hepatitis C virus (isolate Con1)
Summary of the method: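 Fluorescence (FRET) protease assay on full-length genotype 1b Con1 HCV NS3/4A with HiLyte Fluor 610 peptide substrate; IC50 from percent inhibition versus concentration by four-parameter sigmoidal non-linear regression.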

Hepatitis C virus = test: Antiviral activity against HCV Con1 infected in human GS4.1 cells containing HCV Con1 subgenomic replicon assessed as reduction in NS5A protein expression by ELISA method; format: functional, cell-based, Hepacivirus hominis; details: genotype 1b Con1
Summary of the method: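 Huh-7 cells carrying HCV Con1 subgenomic replicon (GS4.1); replication followed as NS5A protein expression by ELISA; EC50 from 50% inhibition versus concentration data fitted by four-parameter sigmoidal non-linear regression.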

[2] = Cytotoxicity against human GS4.1 cells assessed as induction of cell death; format: cell-based
Summary of the method: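 GS4.1 cells (Huh-7 with Con1 subgenomic replicon); CC50 taken as concentration giving 50% cell death, from death versus concentration data relative to blank control.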

[3] = Intrinsic clearance in rat liver microsomes incubated for 2 hrs; format: ADME; details: read-out: CLH
[4] = Clearance in rat liver S9 fraction incubated for 2 hrs; format: ADME, subcellular; details: read-out: CLH
Summary of the method: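 Rat liver S9 fraction incubation for 2 h; mean clearance from n = 2.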

Hepatocyte = test: Clearance in rat cryopreserved hepatocytes incubated for 2 hrs; format: ADME, cell-based
[5] = Intrinsic clearance in dog liver microsomes incubated for 2 hrs; format: ADME, Canis lupus familiaris; details: read-out: CLH
[6] = Intrinsic clearance in Cynomologus monkey liver microsomes incubated for 2 hrs; format: ADME, Macaca fascicularis; details: cynomolgus monkey, read-out: CLH
[7] = Intrinsic clearance in human liver microsomes incubated for 2 hrs; format: ADME; details: read-out: CLH
[8] = Cmax in Sprague-Dawley rat at 10 mg/kg, po; format: ADME, organism-based; set-up: dose 10 mg/kg, route oral; details: in vivo
[9] = Tmax in Sprague-Dawley rat at 10 mg/kg, po; format: ADME, organism-based; details: in vivo
[10] = AUCt in Sprague-Dawley rat at 10 mg/kg, po; format: ADME, organism-based; details: in vivo
Summary of the method: (§1)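 Male Sprague–Dawley rats were dosed intravenously at 2 mg/kg or orally at 10 mg/kg. Plasma concentration–time data were used to derive AUC to last time point (AUCt) and AUC extrapolated to infinity, reported in ng·h/mL.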

[11] = AUC (infinity) in Sprague-Dawley rat at 10 mg/kg, po; format: ADME, organism-based; set-up: dose 10 mg/kg, route oral, time infinity; details: in vivo; summary of the method: as §1
[12] = Half life in Sprague-Dawley rat at 10 mg/kg, po; format: ADME, organism-based; details: in vivo
[13] = Drug elimination in Sprague-Dawley rat at 10 mg/kg, po; format: ADME, organism-based; details: in vivo
[14] = Clearance in Sprague-Dawley rat at 10 mg/kg, po; format: ADME, organism-based; details: in vivo
Rattus norvegicus = test: Volume of distribution in Sprague-Dawley rat at 10 mg/kg, po; format: ADME, organism-based; details: in vivo
[15] = Oral bio availability in Sprague-Dawley rat at 10 mg/kg; format: ADME, organism-based; details: in vivo
[16] = Cmax in Sprague-Dawley rat at 2 mg/kg, iv; format: ADME, organism-based; set-up: dose 2 mg/kg, route intravenous; details: in vivo
[17] = Tmax in Sprague-Dawley rat at 2 mg/kg, iv; format: ADME, organism-based; details: in vivo
[18] = AUCt in Sprague-Dawley rat at 2 mg/kg, iv; format: ADME, organism-based; details: in vivo; summary of the method: as §1
[19] = AUC (infinity) in Sprague-Dawley rat at 2 mg/kg, iv; format: ADME, organism-based; set-up: dose 2 mg/kg, route intravenous, time infinity; details: in vivo; summary of the method: as §1
[20] = Half life in Sprague-Dawley rat at 2 mg/kg, iv; format: ADME, organism-based; details: in vivo
[21] = Drug elimination in Sprague-Dawley rat at 2 mg/kg, iv; format: ADME, organism-based; details: in vivo
[22] = Clearance in Sprague-Dawley rat at 2 mg/kg, iv; format: ADME, organism-based; details: in vivo
[23] = Volume of distribution in Sprague-Dawley rat at 2 mg/kg, iv; format: ADME, organism-based; details: in vivo

## COc1ccc2c(OCC[C@@H]3NC(=O)N(C)CCCC/C=C\[C@@H]4C[C@@]4(C(=O)NS(=O)(=O)C4(C)CC4)NC3=O)cc(-c3nc(C(C)C)cs3)nc2c1Cl
[1]
  IC50: 1.7 nM
Hepatitis C virus
  EC50: 28.7 nM
[2]
  CC50: 37400 nM
[3]
  microsomal CLint: 20.7 µL/min/mg
[4]
  microsomal CLint: 7.6 µL/min/mg
Hepatocyte
  CLH: 12.6 µL/min/mg
[5]
  microsomal CLint: 19.5 µL/min/mg
[6]
  microsomal CLint: 480 µL/min/mg
[7]
  microsomal CLint: 215 µL/min/mg
[8]
  Cmax: 798 ng/mL
[9]
  Tmax: 0.75 h
[10]
  AUC(0-t): 2060 ng·h/mL
[11]
  AUC(0-inf): 2350 ng·h/mL
[12]
  half-life: 2.53 h
[13]
  k el: 7.78e-05 s⁻¹
[14]
  CL/F: 72.4 mL/min/kg
Rattus norvegicus
  Vd: 16.04 L/kg
[15]
  bioavailability: 27%
[16]
  Cmax: 2670 ng/mL
[17]
  Tmax: 6.6 min
[18]
  AUC(0-t): 1520 ng·h/mL
[19]
  AUC(0-inf): 1510 ng·h/mL
[20]
  half-life: 1.25 h
[21]
  k el: 0.000158 s⁻¹
[22]
  clearance: 22.1 mL/min/kg
[23]
  Vd: 2.42 L/kg
